Test results: ChEMBL document CHEMBL1156880, “Isosorbide-based cholinesterase inhibitors; replacement of 5-ester groups leading to increased stability” (Bioorg Med Chem, 2010)
The source made the active and inactive calls. The rule behind the calls is not given here.

Key:
[1] = molecular target: T1, Cholinesterase (Homo sapiens, UniProt P06276); experiment: Inhibition of human plasma BuChE at 100 uM preincubated for 30 mins before substrate addition by Ellman's assay; type: cell-free
Outline: (§1)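 Ellman assay, phosphate buffer pH 8.0. Human plasma from heparinised venous blood, centrifuged and diluted 1 mL to 20 mL in buffer, with DTNB. Inhibitor, in acetonitrile/water 1:1 as vehicle, preincubated 30 min before butyrylthiocholine is added (final 0.5 mM); 412 nm read over 5 min. Screened at 100 μM; IC50 determined only where inhibition exceeded 90%. Controls without enzyme; n = 6.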

[2] = molecular target: Acetylcholinesterase (Electrophorus electricus) (UniProt O42275); experiment: Inhibition of electric eel AChE at 100 uM preincubated for 30 mins before substrate addition by Ellman's assay
Outline: (§2)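 Ellman assay, phosphate buffer pH 8.0. Inhibitor, in acetonitrile/water 1:1 as vehicle, preincubated with enzyme 30 min before acetylthiocholine is added (final 0.5 mM); 412 nm read over 5 min. Screened at 100 μM; IC50 found by serial lower concentrations only where inhibition exceeded 90%. Controls without enzyme account for spontaneous hydrolysis; n = 6.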

[3] = Selectivity for electric eel AChE over human plasma BuChE; type: cell-free
Outline: (§3)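 Ratio of the 30 min BuChE and AChE IC50 values from the Ellman assays, using 100 μM in place of any IC50 that was not determined.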

[4] = molecular target: Acetylcholinesterase (Electrophorus electricus, UniProt O42275); experiment: Inhibition of electric eel AChE preincubated for 30 mins before substrate addition by Ellman's assay; outline: as §2
[5] = Selectivity for human plasma BuChE over electric eel AChE; type: cell-free; outline: as §3
[6] = molecular target: T1, Cholinesterase; experiment: Inhibition of human plasma BuChE preincubated for 30 mins before substrate addition by Ellman's assay; outline: as §1
[7] = test system: Mus musculus; experiment: Inhibition of BuChE in CD1 mouse plasma at 1 mg/kg, ip administered as single dose measured after 72 hrs; type: functional, organism-based; set-up: dose 1 mg/kg
Outline: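 Male CD-1 mice (35–40 g) given one ip injection, 0.1 mL per 10 g body weight, into the left lower abdominal quadrant; n = 9 split into three subgroups of 3 for serial sampling. Submandibular blood (about 50 μL) collected into lithium heparin and kept on ice; terminal sampling by cardiac puncture under ketamine/xylazine. Plasma spun 10 min at 4 °C, then BuChE activity read ex vivo by Ellman assay.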

Acetylcholinesterase (Electrophorus electricus), sequence (O42275 24-633 limits assumed): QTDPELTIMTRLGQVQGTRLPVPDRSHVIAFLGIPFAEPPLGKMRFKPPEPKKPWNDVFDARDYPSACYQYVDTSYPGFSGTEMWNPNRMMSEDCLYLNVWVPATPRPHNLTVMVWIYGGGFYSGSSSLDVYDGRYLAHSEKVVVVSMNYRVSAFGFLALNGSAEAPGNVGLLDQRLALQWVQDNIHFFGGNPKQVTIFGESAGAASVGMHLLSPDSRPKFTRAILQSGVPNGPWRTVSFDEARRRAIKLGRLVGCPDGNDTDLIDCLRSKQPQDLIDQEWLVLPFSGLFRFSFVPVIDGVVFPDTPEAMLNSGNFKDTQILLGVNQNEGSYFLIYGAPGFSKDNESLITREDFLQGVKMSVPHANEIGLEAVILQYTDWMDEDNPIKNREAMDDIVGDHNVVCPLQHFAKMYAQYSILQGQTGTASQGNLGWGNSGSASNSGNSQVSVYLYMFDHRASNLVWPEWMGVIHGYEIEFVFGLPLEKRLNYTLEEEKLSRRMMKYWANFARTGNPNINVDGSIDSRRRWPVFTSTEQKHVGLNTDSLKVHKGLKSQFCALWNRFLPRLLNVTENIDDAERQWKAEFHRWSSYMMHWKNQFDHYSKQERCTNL
T1 sequence (P06276 whole entry): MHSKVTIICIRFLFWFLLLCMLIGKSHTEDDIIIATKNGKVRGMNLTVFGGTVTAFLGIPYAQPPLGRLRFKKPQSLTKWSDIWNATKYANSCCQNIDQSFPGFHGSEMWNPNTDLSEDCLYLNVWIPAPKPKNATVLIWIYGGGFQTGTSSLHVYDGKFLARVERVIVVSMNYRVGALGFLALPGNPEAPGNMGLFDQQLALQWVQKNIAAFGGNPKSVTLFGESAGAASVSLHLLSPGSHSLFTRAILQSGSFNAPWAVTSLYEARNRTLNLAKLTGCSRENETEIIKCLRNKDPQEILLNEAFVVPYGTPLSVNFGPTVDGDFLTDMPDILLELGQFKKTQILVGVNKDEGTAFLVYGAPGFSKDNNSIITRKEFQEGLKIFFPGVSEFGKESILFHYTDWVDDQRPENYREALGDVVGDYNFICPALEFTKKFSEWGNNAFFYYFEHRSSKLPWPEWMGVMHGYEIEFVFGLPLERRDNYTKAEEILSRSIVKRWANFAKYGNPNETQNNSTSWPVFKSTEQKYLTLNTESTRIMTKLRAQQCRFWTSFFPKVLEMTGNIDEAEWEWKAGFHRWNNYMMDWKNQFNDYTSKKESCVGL
Acetylcholinesterase, sequence (O42275 whole entry): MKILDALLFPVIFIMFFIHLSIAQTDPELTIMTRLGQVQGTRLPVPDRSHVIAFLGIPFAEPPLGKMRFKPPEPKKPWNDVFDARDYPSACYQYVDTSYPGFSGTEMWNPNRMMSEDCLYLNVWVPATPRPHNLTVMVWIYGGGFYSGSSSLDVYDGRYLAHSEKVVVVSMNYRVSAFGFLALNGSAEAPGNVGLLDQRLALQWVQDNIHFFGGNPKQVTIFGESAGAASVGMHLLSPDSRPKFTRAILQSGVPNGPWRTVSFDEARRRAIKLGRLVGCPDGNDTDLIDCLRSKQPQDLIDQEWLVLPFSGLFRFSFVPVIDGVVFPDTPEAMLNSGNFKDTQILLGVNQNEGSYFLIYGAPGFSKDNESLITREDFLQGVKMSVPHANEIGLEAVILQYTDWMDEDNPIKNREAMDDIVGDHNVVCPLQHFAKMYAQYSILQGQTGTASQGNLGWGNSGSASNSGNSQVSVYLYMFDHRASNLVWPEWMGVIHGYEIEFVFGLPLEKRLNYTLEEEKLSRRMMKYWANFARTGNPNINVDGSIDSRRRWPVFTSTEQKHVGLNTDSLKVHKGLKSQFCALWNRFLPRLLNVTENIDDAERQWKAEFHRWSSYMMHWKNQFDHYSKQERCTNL

With O=C(NCc1ccccc1)O[C@H]1CO[C@H]2[C@@H]1OC[C@H]2NC(=O)c1ccccc1 the inhibition [1] was 88% and the inhibition [2] was 46%.

[N-]=[N+]=N[C@@H]1CO[C@H]2[C@@H]1OC[C@@H]2OC(=O)NCc1ccccc1 gave an inhibition [1] of 50.4% and an inhibition [2] of 5%.

Molecule CCNC(=O)O[C@H]1CO[C@H]2[C@@H]1OC[C@H]2OC(=O)NCC has an inhibition [1] of 55.1%, a Selectivity ratio [3] of 15.4 and an IC50 [4] of 6.5 µM.

In the case of O=C(NCc1ccccc1)O[C@H]1CO[C@@H]2C(=O)CO[C@H]12, the inhibition [1] is reported as 46% and the inhibition [2] is reported as 10%.

CCCCNC(=O)O[C@H]1CO[C@H]2[C@@H]1OC[C@H]2OC(=O)NCCCC gave a Selectivity ratio [5] of 81, an IC50 [6] of 1.22 µM and an inhibition [2] of 13%.

In the case of O=C(NCc1ccccc1)O[C@H]1CO[C@@H]2/C(=N/OC(=O)c3ccccc3)CO[C@H]12, the inhibition [1] is reported as 64.8% and the inhibition [2] is reported as 9%.

Work on CCCNC(=O)O[C@H]1CO[C@H]2[C@@H]1OC[C@H]2OC(=O)NCCC yielded a Selectivity ratio [5] of 9.6, an IC50 [6] of 10.4 µM and an inhibition [2] of 28%.

In the case of CN1C(=O)CO[C@@H]2[C@@H](OC(=O)NCc3ccccc3)CO[C@@H]21, the inhibition [1] is reported as 63% and the inhibition [2] is reported as 6.5%.

Work on O=C(Nc1ccc(Cl)cc1)O[C@H]1CO[C@H]2[C@@H]1OC[C@H]2OC(=O)Nc1ccc(Cl)cc1 yielded an inhibition [1] of 7.96%.

In the case of O=C(Nc1ccccc1)O[C@H]1CO[C@H]2[C@@H]1OC[C@H]2OC(=O)Nc1ccccc1, the inhibition [1] is reported as 20.6% and the inhibition [2] is reported as 77%.

With O=C(NCc1ccccc1)O[C@H]1CO[C@H]2[C@@H]1OC[C@H]2OC(=O)NCc1ccccc1 the Selectivity ratio [5] was 250, the IC50 [6] was 0.4 µM and the inhibition [2] was 77%.

With O=C1CO[C@H]2[C@H](OC[C@@H]2OC(=O)NCc2ccccc2)O1 (relative stereo) the inhibition [1] was 56% and the inhibition [2] was 10%.

O=C(Nc1ccc([N+](=O)[O-])cc1)O[C@H]1CO[C@H]2[C@@H]1OC[C@H]2OC(=O)Nc1ccc([N+](=O)[O-])cc1 showed an inhibition [1] of 17.4%, a Selectivity ratio [3] of 18.5 and an IC50 [4] of 5.4 µM.

In the case of CCOC(=O)/C=C1\CO[C@@H]2[C@@H](OC(=O)NCc3ccccc3)CO[C@H]12, the Selectivity ratio [5] is reported as 21, the IC50 [6] is reported as 4.8 µM and the inhibition [2] is reported as 4.9%.

In the case of O=C(NCc1ccccc1)O[C@H]1CO[C@H]2[C@@H]1OC[C@H]2OCc1ccccc1, the Selectivity ratio [5] is reported as 1920, the IC50 [6] is reported as 0.052 µM and the inhibition [2] is reported as 55%. The inhibition [7] was “Active”.

For O=C(NCc1ccccc1)O[C@H]1CO[C@@H]2C=CO[C@H]12, the Selectivity ratio [5] was 9.7, the IC50 [6] was 10.2 µM and the inhibition [2] was 9.8%.

O=C(NCc1ccccc1)O[C@H]1CO[C@@H]2/C(=N/O)CO[C@H]12 showed an inhibition [1] of 40% and an inhibition [2] of 83%.
